Assay results published in ChEMBL document CHEMBL5303300, “EUbOPEN Chemogenomics Library - Multiplex” (2023).
Where “and” joins values, the source holds several entries; their conditions need not be identical. Equal entries are not always repeated.

Tested on: U2OS
Assay: Multiplex assay against U2OS
Assay type: toxicity, cell-based
Conditions: human, number of replicates 2
Outline: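 Live cells carried four stains from seeding: Hoechst33342, BioTracker Green Microtubule Cytoskeleton Dye, MitoTracker Red and Annexin V Alexa Fluor 680. They were imaged on a CQ1 microscope at 37°C and 5% CO2 after compound addition. Using CellPathfinder machine-learning gating, cells were split into Hoechst high-intensity objects or normal cells, normal cells into healthy, pyknosed or fragmented nuclei, and pyknosed cells into mitotic or apoptotic; tubulin, mitochondrial-mass and membrane-permeability phenotypes are per cents of healthy-nucleus cells.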

[1] = 12 h, 1 µM, compound concentration 1 uM
[2] = 12 h, 10 µM, compound concentration 10 uM
[3] = 24 h, 1 µM, compound concentration 1 uM
[4] = 24 h, 10 µM, compound concentration 10 uM
[5] = 48 h, 1 µM, compound concentration 1 uM
[6] = 48 h, 10 µM, compound concentration 10 uM

SMILES: Cc1ccc2c(c1CCC(=O)O)CC[C@@H](NS(=O)(=O)c1ccc(Cl)cc1)C2 [TERUTROBAN]
- Population Apoptotic (%) [1]: 44% and 33%
- Population Healthy Nuclei (%) [1]: 83% and 55%
- Population Hoechst High Intensity Objects (%) [1]: 0%
- Population Membrane Permeable-Phenotype (%) [1]: 1% and 0%
- Population Mitochondria Different-Phenotype (%) [1]: 1% and 0%
- Population Mitotic Cells (%) [1]: 56% and 66%
- Population Normal (%) [1]: 100%
- Population Pyknosed Nuclei (%) [1]: 11% and 7%
- Population Tubulin-Different-Phenotype (%) [1]: 92% and 47%
- Population Apoptotic (%) [2]: 44% and 50%
- Population Fragmented Nuclei (%) [2]: 8% and 2%
- Population Healthy Nuclei (%) [2]: 76% and 86%
- Population Hoechst High Intensity Objects (%) [2]: 0%
- Population Membrane Permeable-Phenotype (%) [2]: 4% and 2%
- Population Mitochondria Different-Phenotype (%) [2]: 2% and 0%
- Population Mitotic Cells (%) [2]: 55% and 50%
- Population Normal (%) [2]: 100%
- Population Pyknosed Nuclei (%) [2]: 15% and 10%
- Population Tubulin-Different-Phenotype (%) [2]: 73% and 87%
- Population Apoptotic (%) [3]: 50% and 61%
- Population Healthy Nuclei (%) [3]: 61% and 87%
- Population Hoechst High Intensity Objects (%) [3]: 0%
- Population Membrane Permeable-Phenotype (%) [3]: 0% and 1%
- Population Mitochondria Different-Phenotype (%) [3]: 0%
- Population Mitotic Cells (%) [3]: 50% and 38%
- Population Normal (%) [3]: 100%
- Population Pyknosed Nuclei (%) [3]: 5% and 8%
- Population Tubulin-Different-Phenotype (%) [3]: 66% and 92%
- Population Apoptotic (%) [4]: 66% and 62%
- Population Fragmented Nuclei (%) [4]: 9% and 2%
- Population Healthy Nuclei (%) [4]: 81% and 87%
- Population Hoechst High Intensity Objects (%) [4]: 0%
- Population Membrane Permeable-Phenotype (%) [4]: 5% and 0%
- Population Mitochondria Different-Phenotype (%) [4]: 3% and 0%
- Population Mitotic Cells (%) [4]: 33% and 37%
- Population Normal (%) [4]: 100%
- Population Pyknosed Nuclei (%) [4]: 8% and 10%
- Population Tubulin-Different-Phenotype (%) [4]: 75% and 92%
- Population Apoptotic (%) [5]: 37% and 58%
- Population Healthy Nuclei (%) [5]: 66% and 91%
- Population Hoechst High Intensity Objects (%) [5]: 0%
- Population Membrane Permeable-Phenotype (%) [5]: 2%
- Population Mitochondria Different-Phenotype (%) [5]: 0%
- Population Mitotic Cells (%) [5]: 62% and 41%
- Population Normal (%) [5]: 100%
- Population Pyknosed Nuclei (%) [5]: 11% and 5%
- Population Tubulin-Different-Phenotype (%) [5]: 73% and 94%
- Population Apoptotic (%) [6]: 25% and 57%
- Population Fragmented Nuclei (%) [6]: 3% and 1%
- Population Healthy Nuclei (%) [6]: 85% and 91%
- Population Hoechst High Intensity Objects (%) [6]: 0%
- Population Membrane Permeable-Phenotype (%) [6]: 4% and 1%
- Population Mitochondria Different-Phenotype (%) [6]: 4% and 0%
- Population Mitotic Cells (%) [6]: 75% and 42%
- Population Normal (%) [6]: 100%
- Population Pyknosed Nuclei (%) [6]: 10% and 6%
- Population Tubulin-Different-Phenotype (%) [6]: 72% and 93%
